Measured values published in ChEMBL document CHEMBL1144559, “4-Pyridone derivatives as new inhibitors of bacterial enoyl-ACP reductase FabI” (Bioorg Med Chem, 2007).
Values after ≈ are worked out from the molar mass of the structure shown.

Tests used:
[1] = Inhibition of Escherichia coli DH5-alpha His tagged Fab1; set-up: species or system DH5alpha
Summary of the method: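 His-tagged E. coli FabI was expressed in E. coli TOP10 (0.2% arabinose induction), purified on Ni–NTA and eluted with 250 mM imidazole. NADH consumption was read at 340 nm for 10 min at room temperature. IC50 is the concentration giving 50% reduction of absorption.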

Staphylococcus aureus = test: Antimicrobial activity against Staphylococcus aureus ATCC 29213; assay type: functional
Summary of the method: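 Agar dilution on Mueller–Hinton agar with 5% horse blood, twofold serial compound dilutions. About 10^4 CFU per spot inoculated. Plates incubated at 35 °C for 20 h. MIC taken as the lowest concentration preventing visible growth.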

IC50 [1] [nM] | MIC (Staphylococcus aureus) [µg/mL] | Structure (SMILES)
300 | 0.5 (≈ 1.4 µM) | Cc1c(Cc2c(Cl)cccc2Cl)c(=O)ccn1Cc1ccccc1
4500 | 32 (≈ 79.9 µM) | CCCCc1c(Cc2c(Cl)cccc2Cl)c(=O)ccn1Cc1ccccc1
300 | > 128 | COC(=O)c1ccc(Cn2ccc(=O)c(Cc3c(Cl)cccc3Cl)c2C)cc1
22000 | > 128 | Cc1c(Cc2c(Cl)cccc2Cl)c(=O)ccn1Cc1ccc(C(=O)O)cc1
20000 | 64 (≈ 221 µM) | Cc1c(Cc2ccccc2)c(=O)ccn1Cc1ccccc1
4200 | 64 (≈ 198 µM) | Cc1c(Cc2ccccc2Cl)c(=O)ccn1Cc1ccccc1
2000 | 32 (≈ 89.3 µM) | Cc1c(Cc2ccc(Cl)cc2Cl)c(=O)ccn1Cc1ccccc1
2700 | 4 (≈ 12.3 µM) | Cc1c(Cc2c(F)cccc2F)c(=O)ccn1Cc1ccccc1
> 100000 |  | C=Cc1c(C)n(Cc2ccccc2)ccc1=O
> 100000 |  | Cc1c(CCc2ccccn2)c(=O)ccn1Cc1ccccc1
400 | 32 (≈ 108 µM) | Cc1c(CC2CCCCC2)c(=O)ccn1Cc1ccccc1
1800 | 8 (≈ 22.6 µM) | Cc1c(Cc2c(Cl)cccc2Cl)c(=O)ccn1CCCCCO
110000 |  | Cc1c(Cc2c(Cl)cccc2Cl)c(=O)ccn1CCCCC(=O)O
8400 | 32 (≈ 74.9 µM) | Cc1c(Cc2c(Cl)cccc2Cl)c(=O)ccn1Cc1c(Cl)cccc1Cl
290 | 1 (≈ 2.68 µM) | Cc1c(Cc2c(Cl)cccc2Cl)c(=O)ccn1Cc1ccc(N)cc1
470 | 2 (≈ 5.74 µM) | Cc1c(Cc2c(Cl)cccc2Cl)c(=O)ccn1Cc1ccco1
4300 | 16 (≈ 50.4 µM) | Cc1cccc(C)c1Cc1c(C)n(Cc2ccccc2)ccc1=O

IC50 [1] [nM] | MIC (Staphylococcus aureus) [µg/mL] | Structure (SMILES)
380 | 8 (≈ 24.7 µM) | CCCCc1cc(=O)c(Cc2c(Cl)cccc2Cl)c(C)[nH]1
310 | 2 (≈ 6.17 µM) | CCCCn1ccc(=O)c(Cc2c(Cl)cccc2Cl)c1C
220 | 32 (≈ 78.4 µM) | CCCCCCCCCCn1ccc(=O)c(Cc2c(Cl)cccc2Cl)c1C
290 | 2 (≈ 5.49 µM) | Cc1[nH]c(CC2CCCCC2)cc(=O)c1Cc1c(Cl)cccc1Cl
> 100000 |  | Cc1c(/C=C/c2ccccn2)c(=O)ccn1Cc1ccccc1
390 | 2 (≈ 5.85 µM) | Cc1c(Cc2c(F)cccc2Cl)c(=O)ccn1Cc1ccccc1
120000 | > 64 | Cc1[nH]ccc(=O)c1Cc1c(Cl)cccc1Cl
1500 | 8 (≈ 20.4 µM) | Cc1c(Cc2c(Cl)cc(Cl)cc2Cl)c(=O)ccn1Cc1ccccc1
11000 | > 128 | Cc1c(Cc2c(Cl)cccc2Cl)c(=O)ccn1C
2500 | 32 (≈ 79.7 µM) | Cc1c(Cc2c(Cl)cccc2Cl)c(=O)ccn1Cc1ccc(C(N)=O)cc1
780 | 8 (≈ 21.5 µM) | CCc1c(Cc2c(Cl)cccc2Cl)c(=O)ccn1Cc1ccccc1
1900 | 64 (≈ 124 µM) | Cc1c(Cc2c(Cl)cccc2Cl)c(=O)ccn1CC(C)(C)SCc1cccc(C(F)(F)F)c1
61000 | > 128 | CCCCc1c(C)n(Cc2ccccc2)ccc1=O
220 | 0.25 (≈ 0.686 µM) | Cc1c(Cc2c(Cl)cccc2Cl)c(=O)ccn1CC1CCCCC1
2900 |  | Cc1c(-c2ccccc2)c(=O)ccn1Cc1ccccc1
1800 | 16 (≈ 39.7 µM) | Cc1c(Cc2c(Cl)cccc2Cl)c(=O)ccn1Cc1ccc([N+](=O)[O-])cc1

Structure (SMILES) | IC50 [1] [nM] | MIC (Staphylococcus aureus) [µg/mL]
Oc1cc(Cl)ccc1Oc1ccc(Cl)cc1Cl [TRICLOSAN] | 510 | 0.125 (≈ 0.432 µM)
